# Compound activity deposited in PubChem by several laboratories.
# AHR activator: human AHR activation; AHR-responsive luciferase reporter cells, luminescence; activation, % at 5 µM; AID 2796; 320,000 tested, 2.5% active; in the data active = activation above about 47%
# SR-BI uptake up: activators of SR-BI mediated HDL lipid uptake; CHO ldlA[mSR-BI] cells, DiI-HDL uptake fluorescence, 3 h; 100 = double the neutral-control signal; activation, % at 12.5 µM; 320,000 tested, 0.096% active;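 active = mean replicate activation of at least 60% and every replicate at or above 60%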
#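 Material: SR-BI-overexpressing, LDLR-lacking CHO cells | Dosing: Single compound concentration, delivered by pin transfer | Probe or stimulus: Labelled HDL, 10 µg/mL | Signal: Bottom-read cell fluorescence after medium removal, ex 550/em 595 nm | Schedule: 3 h, 37 °C | Evaluation: HDL uptake via cellular fluorescence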
# SMARCA2 activ: SMARCA2 function activation, primary screen. 370,000 tested, 1% active. AID 652017. activation, % at 9.1 µM. MG213 cells, MMTV-luciferase reporter, dexamethasone, overnight; in the data active = activation above about 7.8%
# CR mimetic SO: yeast age-related superoxide inhibition as caloric restriction mimetic; S. cerevisiae aged cells, superoxide DHE fluorescence; stronger effect = lower value; superoxide response (% of plate mean), % at 10 µM; 330,000 tested, 0.18% active; AID 2690;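 active = superoxide response under a set limit, about three screen SD below normal, cut at about 65% in these data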;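 note: yeast aged for seven days with compound at 30 °C before DHE staining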
# Hep lipid drop: hepatic lipid droplet formation modulation | AML12 mouse hepatocytes, oleate lipid droplets, BODIPY imaging | inhibition, % at 6.5 µM | 240,000 tested, 0.4% active | AID 1656;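 active = lipid droplet intensity inhibited by at least 50%, with more than 500 cells counted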
#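 Assay system: AML12 mouse liver cells | Compound: 6.5 µM single-point dosing | Schedule: Overnight exposure | Technique: Fluorescence imaging, 20x objective, two fields per well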
# SR-BI HDL uptake: blocks mouse SR-BI lipid uptake from DiI-HDL; Q61009; ldlA[mSR-BI] CHO cells, DiI-HDL uptake fluorescence, 3 h; inhibition, % at 12.5 µM; 320,000 tested, 0.96% active;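 active = mean replicate inhibition of at least 70% and a set share of replicates each scoring 70 or more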
# Target sequence (Q61009 whole entry, looked up): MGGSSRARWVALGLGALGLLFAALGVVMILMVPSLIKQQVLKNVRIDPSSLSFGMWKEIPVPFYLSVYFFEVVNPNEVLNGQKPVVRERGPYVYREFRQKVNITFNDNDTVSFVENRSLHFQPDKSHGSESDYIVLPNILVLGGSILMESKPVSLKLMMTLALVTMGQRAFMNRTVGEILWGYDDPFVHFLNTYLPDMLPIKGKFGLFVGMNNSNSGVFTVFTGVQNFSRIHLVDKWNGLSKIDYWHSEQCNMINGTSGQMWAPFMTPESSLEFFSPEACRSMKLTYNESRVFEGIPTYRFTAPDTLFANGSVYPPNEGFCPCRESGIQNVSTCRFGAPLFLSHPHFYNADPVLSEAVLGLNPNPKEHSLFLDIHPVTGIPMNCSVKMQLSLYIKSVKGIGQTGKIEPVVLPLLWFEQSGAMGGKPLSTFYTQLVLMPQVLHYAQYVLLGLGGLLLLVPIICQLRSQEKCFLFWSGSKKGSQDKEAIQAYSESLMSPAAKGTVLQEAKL
# Numbers stand for hits; - = inactive; . = no result shown; ! = not active in a repeat. A selection: hits, their analogues and other compounds. The true share with any hit is near 4.3%.
SMILES,AHR activator,SR-BI uptake up,SMARCA2 activ,CR mimetic SO,Hep lipid drop,SR-BI HDL uptake
O=C(N/N=C\c1cccnc1)c1ccc(Cl)cc1Cl,-,-,.,-,.,-
Oc1ccc(Nc2nc(-c3ccc4ccccc4c3)cs2)cc1,64,-,-,-,-,-
CC(C)NC(=S)N/N=C/c1c[nH]c2ccccc12,129,-,-,-,-,-
N#Cc1ccccc1Cn1cc(/C=N/Nc2ccc([N+](=O)[O-])cn2)c2ccccc21,-,-,-,-,-,96.5
COc1ccc(OC)c(NC(=O)c2cc(-c3cc(C)ccc3O)n[nH]2)c1,.,-,-,-,-,76
C/C(=N\NC(=O)c1c(Br)c(C)nn1C)c1ccc(NC(=O)C(C)Oc2ccc(Cl)cc2C)cc1 (configuration not stated),-,-,-,-,.,76
CCn1c(=NC(=O)c2cccc(N3C(=O)CCC3=O)c2)sc2c(OC)ccc(OC)c21,-,-,-,-,-,91
c1ccc(COc2ccc(OCCCCN3CCCC3)cc2)cc1,-,-,19.3,-,-,-
Cc1cc(NS(=O)(=O)c2ccc(NC(=O)CSc3nnc(-c4ccncc4)n3Cc3ccco3)cc2)nc(C)n1,.,.,-,.,.,.
Cc1cccnc1Nc1nc(-c2ccccc2)cs1,55,-,-,-,-,-
O=C(Nc1ccccn1)c1cc(-c2cccnc2)nc2ccc(Br)cc12,-,-,-,-,-,-
CCN(CC)C(=O)CC[C@H]1CC[C@]2(CCCN(Cc3ccc(Br)cc3)C2)O1,.,.,-,.,.,.
c1ccc2c(c1)N=C(N1CCN(Cc3ccc4c(c3)OCO4)CC1)c1ccccc1S2,.,.,-,.,.,.
Cc1ccc(C2NC(=O)c3n[nH]c(C)c32)cc1 (configuration not stated),.,.,-,.,.,.
COC1(C)CC2C(CC1OC(=O)c1cc([N+](=O)[O-])cc([N+](=O)[O-])c1)C2(C)C (configuration not stated),-,-,-,-,-,93!
CCNC(=O)c1cccc(NC(=O)c2cc(C3CC3)nc3c2cnn3C(C)C)c1,.,-,-,.,.,75.4
COc1ccc(C(=O)C2CCN(C(=O)Nc3ccc(C)cc3)CC2)cc1,-,.,-,-,-,.
Oc1ccc(Cl)cc1/C=C/c1ccc2cccc(O)c2n1,.,-,-,.,-,74.0
O=C(Nc1ccc(Cl)cc1)N1CCN(c2ccccc2)CC1,-,-,-,-,-,-
O=C(OCc1cn(Cc2cccc(Cl)c2)nn1)N1CCOCC1,.,.,-,.,.,.
CC(C)c1ccc(NC(=O)c2snc3ccc(Cl)cc23)cc1,55,-,-,-,-,-
Nc1nc2c(ncn2[C@@H]2O[C@H](C(=O)NCC(c3ccccc3)c3ccccc3)[C@@H](O)[C@H]2O)c(=O)[nH]1,.,.,-,.,.,.
O=C(N/N=C/c1ccc(-c2cccc([N+](=O)[O-])c2)o1)c1ccc([N+](=O)[O-])cc1,-,-,-,-,-,82
N#Cc1cn(CCOc2ccccc2F)c2ccccc12,49,-,-,-,-,-
CN(C(=O)c1ccco1)c1nnc(-c2ccc(F)cc2)s1,-,.,-,-,-,.
SMILES,AHR activator,SR-BI uptake up,SMARCA2 activ,CR mimetic SO,Hep lipid drop,SR-BI HDL uptake
COc1cc(C(=O)N2CCN(CCCc3ccccc3)CC2)cc(OC)c1OC,-,-,-,-,.,-
Cc1nc(-c2ccccc2)sc1-c1ccnn1C,-,-,-,-,-,-
Cc1cccc(NC(=O)CN2CCc3cc4c(cc3C2)OCCCO4)c1,-,222.1,-,-,-,-
CCn1c2ccccc2c2cc(NC(=O)COC(=O)c3ccc(F)cc3F)ccc21,.,.,-,.,.,.
Cc1ccc(O)c(-c2cc(C(=O)Nc3cccnc3)[nH]n2)c1,60,.,-,-,-,.
COC(=O)C1=C(C)N(Cc2ccccc2C(F)(F)F)C(=NCc2ccc(C(F)(F)F)cc2)NC1c1ccccc1 (configuration not stated),.,.,-,.,.,.
O=C(Nc1ccccc1F)C(=Cc1sc(N2CCOCC2)nc1-c1ccccc1)C(=O)Nc1ccccc1F,-,-,-,-,67.9,-
CCC(C)N(C(=O)c1oc(=O)c2ccccc2c1-c1ccc(C)cc1)C(C)CC (configuration not stated),.,.,-,.,.,.
CC(=O)c1c(C)[nH]c(C(=O)Nc2ccc(Cl)c(S(=O)(=O)N3CCOCC3)c2)c1C,49,-,-,-,-,79
COC(=O)N/N=C/c1cc(Cl)cc(Cl)c1OCc1ccc(F)cc1,55,-,-,-,-,84
COC(=O)C1=C(C)N(C)C(=NCc2ccc3c(c2)OCO3)NC1c1ccc(F)cc1 (configuration not stated),.,.,-,.,.,.
COc1cccc(/C=N/NC(=O)c2cc3cc([N+](=O)[O-])ccc3s2)c1O,-,-,-,-,-,126
N#Cc1c(C(F)(F)F)cc(-c2ccc(Cl)c(Cl)c2)nc1SCCN1CCOCC1,65,-,.,-,.,-
CCn1c(=N)n(CC(=O)c2ccc(Br)s2)c2ccccc21,48,.,-,-,-,.
CCOc1ccc(NC(C)c2cc(Cl)ccc2O)cc1 (configuration not stated),-,-,-,-,-,-
O=C(Nc1ncc2c(n1)-c1ccccc1CC2)c1ccc(F)cc1,65,-,-,-,.,-
CC1(C)OC(=O)C2=C(CC(CCc3ccccc3)OC2c2cccc(C(F)(F)F)c2)O1 (configuration not stated),.,.,-,.,.,.
CCc1c(C)c(C#N)c2[nH]c3ccccc3n2c1=S,59,-,-,-,-,-
COC(=O)C1CN(Cc2cn(Cc3ccc(OC)cc3)nn2)CCS(=O)(=O)N1Cc1ccc(OC)cc1 (configuration not stated),.,.,-,.,.,.
O=C(Nc1ccc(Cl)c(Cl)c1)Nc1nccs1,58.6,.,-,-,-,.
Cc1ccccc1S(=O)(=O)N1CCCc2nc(-c3ccccc3)ccc21,.,.,-,.,.,.
O=C(C1=C[C@@H]2[C@H]3C(=O)N(c4ccc(Cl)cc4)C(=O)[C@H]3[C@@H](C(=O)c3ccc(Cl)cc3)N2C=C1)c1ccccc1,49.5,-,-,-,-,-
COc1ccccc1N=Nc1[nH]c2ccc(C)cc2c1O,60,.,7.9,-,-,.
CC(C)(C)c1ccc(S(=O)(=O)N2CCC(C(=O)NCC3COCCO3)CC2)cc1 (configuration not stated),.,.,-,.,.,.
CCCc1[nH]n(-c2ccc([N+](=O)[O-])cc2)c(=O)c1C=NCCc1c[nH]c2ccccc12,-,-,-,-,-,79.3
SMILES,AHR activator,SR-BI uptake up,SMARCA2 activ,CR mimetic SO,Hep lipid drop,SR-BI HDL uptake
CCN1CCN(c2ccc(S(=O)(=O)N3CCOCC3)cc2NC(=O)/C=C/c2ccc(C)cc2)CC1,-,-,-,-,.,-
CCn1ncc(Br)c1C(=O)Nc1ccccc1OC,49,-,-,-,-,-
CCOC(=O)/C(=N\Nc1ccc(Cl)cc1)c1csc(Nc2ccccc2)n1,-,-,-,-,-,109.5
Cn1c(=O)c(C(=O)COC(=O)c2cc(-c3ccccc3)nc3ccccc23)c(N)n(Cc2ccccc2)c1=O,-,.,.,.,-,.
CN(C)c1ccc(-c2nc3ccccn3c2/N=C/c2ccc(Br)cc2)cc1,47,-,-,-,-,101
CN(C(=O)c1cn(C)c2ccccc12)c1ccc(Oc2cccnc2)cc1,.,.,-,.,.,.
Cc1ccc(-c2nc(N/N=C/c3cccc([N+](=O)[O-])c3)c3ccccc3n2)cc1,-,-,-,-,-,74
